Experimental data gathered from unrelated publications.
Compare with care: the assays were run in different laboratories.
Target: Death-associated protein kinase 2 (DAPK2, Homo sapiens, UniProt Q9UIK4)

SMILES | assay | setting | measurement | result
Cc1nc(C2CCN(C(=O)c3ccc(OC(F)(F)F)cc3N)CC2)c2ncc(N3CCN(C)CC3)cc2n1 | cell-free assay, competition with immobilised ligand | 1 µM | remaining binding | 100%
CCCS(=O)(=O)Nc1ccc(F)c(C(=O)c2c[nH]c3ncc(-c4ccc(Cl)cc4)cc23)c1F | enzyme activity, inhibitor | 1 µM | inhibition | < 10%
CNC(=O)c1cc(Oc2ccc(NC(=O)Nc3ccc(Cl)c(C(F)(F)F)c3)cc2)ccn1 | enzyme activity, inhibitor | 0.3 µM | inhibition | 5%
CS(=O)(=O)NCC[C@H](NC(=O)c1cncc2c1cnn2-c1ccc(F)cc1)c1ccnc(S(C)(=O)=O)c1 | cell-free assay, competition with immobilised ligand | 1 µM | remaining binding | 100%
CC(C)(O)[C@H]1CC[C@H](Nc2ccc3ncc(-c4cccc(C(F)(F)F)c4)n3n2)CC1 | enzyme activity, inhibitor | 1 µM | remaining activity | 107%
Nc1ncnc2occ(-c3ccc(NC(=O)Nc4cc(C(F)(F)F)ccc4F)cc3)c12 | cell-free assay, inhibitor | 20 µM | remaining signal | 25%
O=C1NC(=O)c2cc(Nc3ccc(F)cc3)c(Nc3ccc(F)cc3)cc21 | cell-free assay | 0.5 µM | remaining signal | 96.7%
Cc1ccc(Nc2nccc(N(C)c3ccc4c(C)n(C)nc4c3)n2)cc1S(N)(=O)=O | enzyme activity, inhibitor | 0.3 µM | inhibition | 1%
CCN(CC)c1ccc(C2=NNC(=O)CC2C)cc1[N+](=O)[O-] (stereo not shown) | enzyme activity, inhibitor | 10 µM | remaining activity | 99%
CCN(CC)CCNC(=O)c1c(C)[nH]c(/C=C2\C(=O)Nc3ccc(F)cc32)c1C | enzyme activity, inhibitor | 0.3 µM | inhibition | 30%
Cc1sc(C(=O)NC2COC2)cc1-n1cc(NC(=O)Nc2c(F)cccc2Cl)cn1 | enzyme activity, inhibitor | 10 µM | remaining activity | 99.5%
CC(C)(C)c1nc2c(s1)c1nc(N)ncc1c1ccc(NS(=O)(=O)c3c(F)cccc3F)c(F)c12 | enzyme activity, inhibitor, radiometric | 1 µM | remaining activity | 81%
COc1ccc2c(c1)O[C@@H](c1ccc(OC)c(OC)c1)C[C@H]2NC(=O)C1(c2ccc3c(c2)OC(F)(F)O3)CC1 | cell-free assay, competition with immobilised ligand | 1 µM | remaining binding | 98%
Cc1ccc(C(=O)Nc2ccc(CN3CCN(C)CC3)c(C(F)(F)F)c2)cc1C#Cc1cnc2cccnn12 | enzyme activity, inhibitor | 23.5 nM | remaining activity | 100%
O=C1Nc2ccc(Cl)cc2C1=Cc1cc(Cl)c(O)c(Cl)c1 | cell-free assay | 0.5 µM | remaining signal | 135%
O=C(Nc1ccc(Oc2ccc(F)cc2)cc1)N1CCc2ncccc2[C@H]1c1ccc(F)cc1 | cell-free assay, competition with immobilised ligand | 1 µM | remaining binding | 100%
